Measured values taken from ChEMBL document CHEMBL1141461, “Polyene antibiotics from Streptomyces mediocidicus” (2007).
In brackets after ≈: the same amount, converted by molar mass.

Tests used:
Assay type in all cases: functional
Candida parapsilosis [1] = experiment: Antifungal activity against Candida parapsilosis GC 3076; conditions: Lodderomyces parapsilosis
In short: (§1)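 Yeast MIC by broth microdilution in RPMI-1640. Agent at final 0.03-128 µg/mL, yeast inoculum 0.5-2.5 × 10^3 cfu/mL. MIC read after 48 h incubation at 30 °C.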

Candida tropicalis [2] = experiment: Antifungal activity against Candida tropicalis GC 3080; in short: as §1
Candida albicans [3] = experiment: Antifungal activity against Candida albicans GC 3065; in short: as §1
Candida albicans [4] = experiment: Antifungal activity against Candida albicans GC 3066; in short: as §1
Candida albicans [5] = experiment: Antifungal activity against Candida albicans GC 3064; in short: as §1
Candida tropicalis [6] = experiment: Antifungal activity against Candida tropicalis GC 3081; in short: as §1
Diutina rugosa = experiment: Antifungal activity against Candida rugosa GC 3077; in short: as §1
Pichia kudriavzevii = experiment: Antifungal activity against Candida Krussii GC 3067; in short: as §1
Candida parapsilosis [7] = experiment: Antifungal activity against Candida parapsilosis GC 3074; conditions: Lodderomyces parapsilosis; in short: as §1
Clavispora lusitaniae = experiment: Antifungal activity against Candida lusitaniae GC 3068; in short: as §1
Candida parapsilosis [8] = experiment: Antifungal activity against Candida parapsilosis GC 3075; conditions: Lodderomyces parapsilosis; in short: as §1
Kluyveromyces marxianus = experiment: Antifungal activity against Candida pseudotropicalis GC 3070; in short: as §1
Aspergillus niger = experiment: Antifungal activity against Aspergillus niger GC 3091
Aspergillus fumigatus = experiment: Antifungal activity against Aspergillus fumigatus GC 3092

SMILES	MIC (Candida parapsilosis [1])	MIC (Candida tropicalis [2])	MIC (Candida albicans [3])	MIC (Candida albicans [4])	MIC (Candida albicans [5])	MIC (Candida tropicalis [6])	MIC (Diutina rugosa)	MIC (Pichia kudriavzevii)	MIC (Candida parapsilosis [7])	MIC (Clavispora lusitaniae)	MIC (Candida parapsilosis [8])	MIC (Kluyveromyces marxianus)	MIC (Aspergillus niger)	MIC (Aspergillus fumigatus)
COC(=O)/C(C)=C/C=C/C=C/CC/C=C/C(C)C(O)C(C)C(O)/C=C/C=C/C=C/C=C/C=C/C=C/CC(OS(=O)(=O)O)C(C)C(=O)CC(O)CC(O)/C=C/CC(O)CC(O)CC(O)/C=C/CC(O)CC(O)/C=C/CC(O)CC(O)CCCN (stereo not given)	> 128 µg/mL	16 µg/mL (≈ 13.4 µM)	16 µg/mL (≈ 13.4 µM)	32 µg/mL (≈ 26.9 µM)	16 µg/mL (≈ 13.4 µM)	32 µg/mL (≈ 26.9 µM)	8 µg/mL (≈ 6.72 µM)	8 µg/mL (≈ 6.72 µM)	128 µg/mL (≈ 108 µM)	16 µg/mL (≈ 13.4 µM)	> 128 µg/mL	8 µg/mL (≈ 6.72 µM)	> 128 µg/mL	> 128 µg/mL
C[C@@H]1[C@H](O)[C@@H](C)/C=C/C=C/C=C/C=C/C=C/C=C/C=C/[C@H](O[C@@H]2O[C@H](C)[C@@H](O)[C@H](N)[C@@H]2O)C[C@@H]2O[C@](O)(C[C@@H](O)C[C@@H](O)[C@H](O)CC[C@@H](O)C[C@@H](O)CC(=O)O[C@H]1C)C[C@H](O)[C@H]2C(=O)O [AMPHOTERICIN B]	0.5 µg/mL (≈ 0.541 µM)	0.5 µg/mL (≈ 0.541 µM)	0.25 µg/mL (≈ 0.271 µM)	0.25 µg/mL (≈ 0.271 µM)	0.5 µg/mL (≈ 0.541 µM)	0.5 µg/mL (≈ 0.541 µM)	0.5 µg/mL (≈ 0.541 µM)	0.5 µg/mL (≈ 0.541 µM)	0.25 µg/mL (≈ 0.271 µM)	0.25 µg/mL (≈ 0.271 µM)	0.5 µg/mL (≈ 0.541 µM)	0.25 µg/mL (≈ 0.271 µM)	0.25 µg/mL (≈ 0.271 µM)	0.25 µg/mL (≈ 0.271 µM)
C\C(=C/C=C/C=C/CC/C=C/C(C)C(O)C(C)C(O)/C=C/C=C/C=C/C=C/C=C/C=C/CC(OS(=O)(=O)O)C(C)C(=O)CC(O)CC(O)/C=C/CC(O)CC(O)CC(O)/C=C/CC(O)CC(O)/C=C/CC(O)CC(O)CCCN)C(=O)O (stereo not given) [MEDIOMYCIN A]	16 µg/mL (≈ 13.6 µM)	16 µg/mL (≈ 13.6 µM)	2 µg/mL (≈ 1.7 µM)	4 µg/mL (≈ 3.4 µM)	2 µg/mL (≈ 1.7 µM)	8 µg/mL (≈ 6.8 µM)	2 µg/mL (≈ 1.7 µM)	2 µg/mL (≈ 1.7 µM)	16 µg/mL (≈ 13.6 µM)	2 µg/mL (≈ 1.7 µM)	16 µg/mL (≈ 13.6 µM)	1 µg/mL (≈ 0.85 µM)	1 µg/mL (≈ 0.85 µM)	128 µg/mL (≈ 109 µM)

Continued by falling MIC (Candida parapsilosis [1]), values first:

MIC (Candida parapsilosis [1])	MIC (Candida tropicalis [2])	MIC (Candida albicans [3])	MIC (Candida albicans [4])	MIC (Candida albicans [5])	MIC (Candida tropicalis [6])	MIC (Diutina rugosa)	MIC (Pichia kudriavzevii)	MIC (Candida parapsilosis [7])	MIC (Clavispora lusitaniae)	MIC (Candida parapsilosis [8])	MIC (Kluyveromyces marxianus)	MIC (Aspergillus niger)	MIC (Aspergillus fumigatus)	SMILES
16 µg/mL (≈ 13.1 µM)	16 µg/mL (≈ 13.1 µM)	4 µg/mL (≈ 3.28 µM)	4 µg/mL (≈ 3.28 µM)	4 µg/mL (≈ 3.28 µM)	8 µg/mL (≈ 6.57 µM)	4 µg/mL (≈ 3.28 µM)	2 µg/mL (≈ 1.64 µM)	16 µg/mL (≈ 13.1 µM)	4 µg/mL (≈ 3.28 µM)	16 µg/mL (≈ 13.1 µM)	2 µg/mL (≈ 1.64 µM)	4 µg/mL (≈ 3.28 µM)	> 128 µg/mL	C\C(=C/C=C/C=C/CC/C=C/C(C)C(O)C(C)C(O)/C=C/C=C/C=C/C=C/C=C/C=C/CC(OS(=O)(=O)O)C(C)C(=O)CC(O)CC(O)/C=C/CC(O)CC(O)CC(O)/C=C/CC(O)CC(O)/C=C/CC(O)CC(O)CCCNC(=N)N)C(=O)O (stereo not given) [CLETHRAMYCIN]
2 µg/mL (≈ 1.82 µM)	2 µg/mL (≈ 1.82 µM)	1 µg/mL (≈ 0.912 µM)	1 µg/mL (≈ 0.912 µM)	1 µg/mL (≈ 0.912 µM)	2 µg/mL (≈ 1.82 µM)	1 µg/mL (≈ 0.912 µM)	1 µg/mL (≈ 0.912 µM)	2 µg/mL (≈ 1.82 µM)	2 µg/mL (≈ 1.82 µM)	4 µg/mL (≈ 3.65 µM)	1 µg/mL (≈ 0.912 µM)	1 µg/mL (≈ 0.912 µM)	16 µg/mL (≈ 14.6 µM)	C\C(=C/C=C/C=C/CC/C=C/C(C)C(O)C(C)C(O)/C=C/C=C/C=C/C=C/C=C/C=C/CC(O)C(C)C(=O)CC(O)CC(O)/C=C/CC(O)CC(O)CC(O)/C=C/CC(O)CC(O)/C=C/CC(O)CC(O)CCCN)C(=O)O (stereo not given) [MEDIOMYCIN B]
